Results as given in ChEMBL document CHEMBL1932972, “ent-Kaurane diterpenoids from Croton tonkinensis stimulate osteoblast differentiation” (J Nat Prod, 2011).
Calls of active or inactive are those of the source.

Experiments:
[1] = tested on: C2C12; test: Induction of osteoblast differentiation in mouse C2C12 cells assessed as increase in osteoclacin promoter activity at 10 uM measured 48 hrs by luciferase reporter gene analysis; assay type: functional, cell-based
How it was run: (§1)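 C2C12 cells seeded and grown 24 h, then transiently transfected (Ca3PO4 or Lipofectamine Plus) with ALP-, OC-, BSP- or OSE-luciferase reporter plus pCMV β-gal to normalise transfection efficiency. Treated at 10 μM. Luciferase read from cell lysates 48 h post-transfection; three independent experiments.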

[2] = tested on: C2C12; test: Induction of osteoblast differentiation in mouse C2C12 cells assessed as increase in of bone sialoprotein promoter activity at 10 uM measured 48 hrs by luciferase reporter gene analysis; assay type: functional, cell-based; how it was run: as §1
[3] = tested on: C2C12; test: Induction of osteoblast differentiation in mouse C2C12 cells assessed as increase in OSE promoter activity at 10 uM measured 48 hrs by luciferase reporter gene analysis; assay type: functional, cell-based; how it was run: as §1
[4] = tested on: C2C12; test: Induction of osteoblast differentiation in mouse C2C12 cells assessed as increase in ALP promoter activity measured 48 hrs by luciferase reporter gene analysis; assay type: functional, cell-based
How it was run: (§2)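 ALP- or OC-luciferase reporter transfected into C2C12 cells with pCMV β-gal control (Ca3PO4 or Lipofectamine Plus), after 24 h growth post-seeding. Dose-response at 1, 5 and 10 μM. Lysate luciferase activity measured 48 h later; three independent experiments.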

[5] = tested on: C2C12; test: Induction of osteoblast differentiation in mouse C2C12 cells assessed as increase in osteoclacin promoter activity measured 48 hrs by luciferase reporter gene analysis; assay type: functional, cell-based; how it was run: as §2
[6] = tested on: C2C12; test: Induction of osteoblast differentiation in mouse C2C12 cells assessed as increase in ALP promoter activity at 10 uM measured 48 hrs by luciferase reporter gene analysis; assay type: functional, cell-based; how it was run: as §1
[7] = tested on: C2C12; test: Induction of osteogenesis in mouse C2C12 cells assessed as increase in osteoblast differentiation-associated ALP level at 10 uM after 2 days in presence of 5 ng/mL BMP2
[8] = tested on: C2C12; test: Increase in ALP mRNA expression in mouse C2C12 cells by RT-PCR analysis; assay type: functional, cell-based
How it was run: (§3)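 C2C12 cells (DMEM, 20% FBS, 37 °C, 5% CO2) treated at 1, 5, 10 μM, with BMP2 as comparator. Total RNA extracted with TRIzol. cDNA made from 1 μg RNA using random primers. Semiquantitative RT-PCR for ALP and collagen type 1α with GAPDH reference, 28−30 cycles (94 °C 30 s, primer-specific annealing 30 s, 72 °C 30 s).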

[9] = tested on: C2C12; test: Increase in collagen type 1 alpha mRNA expression in mouse C2C12 cells by RT-PCR analysis; assay type: functional, cell-based; how it was run: as §3

Measured: Activity

C=C1C[C@]23C[C@H]1CC[C@H]2[C@]1(C)CCC[C@](C)(COC(C)=O)[C@H]1C[C@H]3O
active: [1] | [2] | [3] | [4] Dose-dependent effect | [5] Dose-dependent effect | [6] | [7]

C=C1C[C@@]23CC[C@@H]4[C@@](C)(COC(C)=O)CCC[C@@]4(C)[C@@H]2[C@H](O)C[C@@H]1C3
active: [1] | [2] | [3] | [8] Dose-dependent effect | [9] Dose-dependent effect | [4] Dose-dependent effect | [5] Dose-dependent effect | [6] | [7]

C=C1C[C@@]23CC[C@@H]4[C@@](C)(COC(C)=O)CCC[C@@]4(C)[C@@H]2CC[C@@H]1[C@H]3O
active: [1] | [2] | [3] | [8] Dose-dependent effect | [9] Dose-dependent effect | [4] Dose-dependent effect | [5] Dose-dependent effect | [6] | [7]

C=C1C[C@@]23CC[C@@H]4[C@@](C)(CO)CCC[C@@]4(C)[C@@H]2[C@@H](OC(C)=O)C[C@@H]1C3
active: [1] | [2] | [3] | [8] Dose-dependent effect | [9] Dose-dependent effect | [4] Dose-dependent effect | [5] Dose-dependent effect | [6] | [7]
